ChEMBL document CHEMBL1148000, “Naphthyl piperazines with dual activity as 5-HT1D antagonists and 5-HT reuptake inhibitors” (Bioorg Med Chem Lett, 2007)
Activity calls are given as the source filed them. The calls are words filed in the database; no cut-off is given here.

Legend:
[1] = biological target: 5-hydroxytryptamine receptor 1B (Homo sapiens, UniProt P28222); assay: Displacement of [3H]GR-125743 from human 5HT1B expressed in LM(tk-) cells; type: cell-based
Method in brief: (§1)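 Human 5-HT1B or 5-HT1D receptors were cloned into L-M(tk-) cells, and membrane homogenates were prepared from these cells. Binding used [3H]-GR125743 as radioligand. Ki (nM) is the mean of runs in triplicate.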

[2] = biological target: Sodium-dependent serotonin transporter (Homo sapiens, UniProt P31645); assay: Displacement of [3H]citalopram from human 5HT transporter expressed in HEK293 cells; type: cell-based
Method in brief: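 Human serotonin transporter was expressed in HEK293 cells. Inhibition was measured as displacement of [3H]-citalopram. Ki (nM) is the mean of runs in triplicate.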

[3] = biological target: T1, 5-hydroxytryptamine receptor 1D (Homo sapiens, UniProt P28221); assay: Displacement of [3H]GR-125743 from human 5HT1D expressed in LM(tk-) cells; type: cell-based; method in brief: as §1
[4] = biological target: T1, 5-hydroxytryptamine receptor 1D; assay: Antagonist activity at human 5HT1D expressed in LM(tk-) cells by [35S]GTPgamma binding assay; type: functional, cell-based
Method in brief: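 5-HT dose–response curves for [35S]GTPγS binding were run in LM(tk-) cells stably expressing the human 5-HT1D receptor. Antagonism was read as the rightward shift of these curves. Results are given as KB or as % displacement at 30 nM.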

[5] = biological target: T2, Adrenergic receptor alpha-1 (Rattus norvegicus, UniProt P15823+P23944+P43140); assay: Displacement of [3H]prazosin from adrenergic alpha-1 receptor in rat cortical membranes; type: cell membranes, Membrane
T2 sequence (P15823 whole entry): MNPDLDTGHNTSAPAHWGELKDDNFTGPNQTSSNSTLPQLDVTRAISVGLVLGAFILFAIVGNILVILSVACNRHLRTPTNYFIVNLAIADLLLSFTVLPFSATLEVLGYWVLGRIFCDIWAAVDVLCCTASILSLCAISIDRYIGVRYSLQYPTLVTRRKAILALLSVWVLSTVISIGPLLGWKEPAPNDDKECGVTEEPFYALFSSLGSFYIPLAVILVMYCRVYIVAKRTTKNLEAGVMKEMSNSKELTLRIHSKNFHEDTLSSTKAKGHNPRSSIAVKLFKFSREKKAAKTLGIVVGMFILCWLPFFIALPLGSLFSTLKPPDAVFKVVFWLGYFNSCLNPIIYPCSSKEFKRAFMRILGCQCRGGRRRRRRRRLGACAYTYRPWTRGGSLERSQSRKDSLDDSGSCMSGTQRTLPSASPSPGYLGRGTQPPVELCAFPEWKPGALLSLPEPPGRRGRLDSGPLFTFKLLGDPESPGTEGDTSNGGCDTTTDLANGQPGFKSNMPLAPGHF
T2 sequence (P23944 whole entry): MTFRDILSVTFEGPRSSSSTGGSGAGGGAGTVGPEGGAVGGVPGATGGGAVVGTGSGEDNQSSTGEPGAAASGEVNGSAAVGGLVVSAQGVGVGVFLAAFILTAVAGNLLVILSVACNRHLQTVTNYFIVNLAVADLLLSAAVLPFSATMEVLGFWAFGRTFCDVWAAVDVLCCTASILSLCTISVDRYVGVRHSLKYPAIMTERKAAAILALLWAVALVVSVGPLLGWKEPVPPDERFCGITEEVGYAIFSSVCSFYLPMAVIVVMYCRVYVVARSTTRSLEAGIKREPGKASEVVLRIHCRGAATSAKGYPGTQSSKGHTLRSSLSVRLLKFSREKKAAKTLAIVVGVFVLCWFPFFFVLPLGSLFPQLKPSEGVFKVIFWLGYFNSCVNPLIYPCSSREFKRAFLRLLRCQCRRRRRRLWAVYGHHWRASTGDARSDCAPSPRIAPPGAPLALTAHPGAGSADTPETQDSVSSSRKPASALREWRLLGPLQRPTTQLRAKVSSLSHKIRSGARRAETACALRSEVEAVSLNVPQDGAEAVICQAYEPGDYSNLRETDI
T2 sequence (P43140 whole entry): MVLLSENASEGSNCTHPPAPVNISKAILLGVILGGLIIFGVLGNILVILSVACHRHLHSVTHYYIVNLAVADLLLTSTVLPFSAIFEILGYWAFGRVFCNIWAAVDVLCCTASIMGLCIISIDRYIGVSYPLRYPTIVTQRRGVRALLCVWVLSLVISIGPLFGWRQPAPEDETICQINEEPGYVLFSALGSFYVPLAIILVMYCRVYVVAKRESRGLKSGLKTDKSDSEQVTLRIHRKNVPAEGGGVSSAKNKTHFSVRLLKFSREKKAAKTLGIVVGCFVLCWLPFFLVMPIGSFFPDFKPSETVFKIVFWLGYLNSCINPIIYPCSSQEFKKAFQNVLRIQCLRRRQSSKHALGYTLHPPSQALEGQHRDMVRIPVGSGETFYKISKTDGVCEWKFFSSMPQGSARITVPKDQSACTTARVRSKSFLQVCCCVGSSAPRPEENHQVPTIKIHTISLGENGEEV
Method in brief: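 Rat cortex membranes were used, with [3H]-prazosin as radioligand for α1 binding. Ki (nM) is the mean of runs in triplicate.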

[6] = biological target: D(2) dopamine receptor (Rattus norvegicus, UniProt P61169); assay: Displacement of [3H]raclopride from dopamine D2 receptor in rat caudate membranes; type: cell membranes, Membrane
Method in brief: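 D2 binding was measured in rat caudate membranes with [3H]-raclopride. Ki (nM) is the mean of runs in triplicate.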

[7] = biological target: T3, 5-hydroxytryptamine receptor 1A (Homo sapiens, UniProt P08908); assay: Displacement of [3H]8-OH-DPAT from human 5HT1A expressed in LM(tk-) cells; type: cell-based
T3 sequence (P08908 whole entry): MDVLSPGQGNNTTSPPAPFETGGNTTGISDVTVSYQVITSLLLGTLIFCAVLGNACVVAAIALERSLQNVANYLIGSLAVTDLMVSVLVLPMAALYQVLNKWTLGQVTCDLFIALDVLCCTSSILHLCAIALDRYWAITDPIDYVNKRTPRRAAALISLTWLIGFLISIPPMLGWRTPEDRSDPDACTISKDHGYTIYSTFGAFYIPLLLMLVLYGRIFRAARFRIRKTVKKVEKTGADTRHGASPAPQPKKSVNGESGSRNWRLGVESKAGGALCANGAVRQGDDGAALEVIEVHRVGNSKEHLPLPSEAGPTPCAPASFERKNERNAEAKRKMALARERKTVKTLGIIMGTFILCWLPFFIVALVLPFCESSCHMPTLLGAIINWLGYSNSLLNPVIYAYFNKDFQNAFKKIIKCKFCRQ
Method in brief: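 Human 5-HT1A was cloned into L-M(tk-) cells, and membrane homogenates were prepared. Binding used [3H]-8-OH-DPAT as radioligand. Ki (nM) is the mean of runs in triplicate.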

[8] = system: Hypothalamus; assay: Increase in extracellular 5HT level in guinea pig hypothalamus at 10 mg/kg, po after 3 hrs; type: functional, organism-based; parameters: dose 10 mg/kg; settings: Cavia porcellus
Method in brief: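 Microdialysis was done in the hypothalamus of freely moving guinea pigs. Dosing was 10 mg/kg po. Extracellular 5-HT is expressed as a percentage of a pre-injection control period, assessed over 3 h post-dose, as means + SEM.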

[9] = biological target: T1, 5-hydroxytryptamine receptor 1D; assay: Functional antagonism of 5-HT-stimulated GTP-gamma-[35S] binding to human 5HT1D expressed in LM(tk-) cells at 30 nM; parameters: scale not given: the % may be the effect or the level left

5-hydroxytryptamine receptor 1B, sequence (P28222 whole entry): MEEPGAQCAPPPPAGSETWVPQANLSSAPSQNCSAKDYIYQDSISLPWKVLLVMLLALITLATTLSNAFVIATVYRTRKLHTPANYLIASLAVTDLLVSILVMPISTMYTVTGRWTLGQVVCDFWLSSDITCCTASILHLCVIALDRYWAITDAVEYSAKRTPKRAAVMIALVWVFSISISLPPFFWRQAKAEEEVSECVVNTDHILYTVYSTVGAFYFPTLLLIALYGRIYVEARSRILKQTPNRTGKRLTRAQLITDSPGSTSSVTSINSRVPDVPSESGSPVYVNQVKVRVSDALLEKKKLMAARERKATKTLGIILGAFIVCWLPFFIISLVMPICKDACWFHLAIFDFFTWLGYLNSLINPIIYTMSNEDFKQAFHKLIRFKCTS
D(2) dopamine receptor, sequence (P61169 whole entry): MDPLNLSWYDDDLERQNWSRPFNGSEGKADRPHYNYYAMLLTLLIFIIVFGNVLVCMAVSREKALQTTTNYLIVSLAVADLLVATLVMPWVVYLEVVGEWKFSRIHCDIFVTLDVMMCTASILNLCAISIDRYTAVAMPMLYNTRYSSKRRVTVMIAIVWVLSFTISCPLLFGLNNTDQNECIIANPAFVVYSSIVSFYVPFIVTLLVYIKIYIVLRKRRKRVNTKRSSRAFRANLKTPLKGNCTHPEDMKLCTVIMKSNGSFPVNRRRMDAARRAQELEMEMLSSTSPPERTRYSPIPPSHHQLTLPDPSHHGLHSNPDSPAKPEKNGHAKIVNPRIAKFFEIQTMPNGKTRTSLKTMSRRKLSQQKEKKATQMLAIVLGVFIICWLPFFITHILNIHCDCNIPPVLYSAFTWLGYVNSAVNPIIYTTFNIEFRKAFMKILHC
T1 sequence (P28221 whole entry): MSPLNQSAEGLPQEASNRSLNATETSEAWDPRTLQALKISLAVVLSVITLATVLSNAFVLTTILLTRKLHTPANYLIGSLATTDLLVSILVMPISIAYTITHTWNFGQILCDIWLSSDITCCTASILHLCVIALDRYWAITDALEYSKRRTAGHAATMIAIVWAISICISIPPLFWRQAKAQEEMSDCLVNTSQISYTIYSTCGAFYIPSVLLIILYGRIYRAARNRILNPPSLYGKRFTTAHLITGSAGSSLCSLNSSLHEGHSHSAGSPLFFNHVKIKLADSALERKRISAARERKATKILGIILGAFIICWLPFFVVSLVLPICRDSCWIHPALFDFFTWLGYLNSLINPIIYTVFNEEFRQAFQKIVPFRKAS
Sodium-dependent serotonin transporter, sequence (P31645 whole entry): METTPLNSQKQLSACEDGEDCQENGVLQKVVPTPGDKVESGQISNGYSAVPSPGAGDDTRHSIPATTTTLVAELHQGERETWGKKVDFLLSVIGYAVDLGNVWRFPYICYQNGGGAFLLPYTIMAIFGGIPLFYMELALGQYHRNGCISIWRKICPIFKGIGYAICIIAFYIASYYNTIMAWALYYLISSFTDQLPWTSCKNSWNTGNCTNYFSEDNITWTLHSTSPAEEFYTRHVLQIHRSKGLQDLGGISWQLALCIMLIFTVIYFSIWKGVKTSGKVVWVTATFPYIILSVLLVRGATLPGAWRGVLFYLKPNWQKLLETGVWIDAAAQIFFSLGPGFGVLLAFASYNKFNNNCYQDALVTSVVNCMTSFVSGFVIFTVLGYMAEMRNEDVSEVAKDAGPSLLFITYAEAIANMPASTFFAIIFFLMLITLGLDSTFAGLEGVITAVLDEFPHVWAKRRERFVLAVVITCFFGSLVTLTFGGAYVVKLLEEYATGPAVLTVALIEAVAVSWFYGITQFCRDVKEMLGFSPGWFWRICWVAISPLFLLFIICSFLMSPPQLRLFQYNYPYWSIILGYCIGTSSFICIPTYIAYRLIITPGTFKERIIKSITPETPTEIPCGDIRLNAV

Ki [1] [nM]	Ki [2] [nM]	Ki [3] [nM]	Kb [4] [nM]	Ki [5] [nM]	Ki [6] [nM]	Ki [7] [nM]	Activity [9] [%]	Compound	Activity [8]
> 1000	8.1	10	0.86	96	704			NC(=O)c1ccc2c(c1)CCO[C@H]2CCN1CCN(c2ccc3cc(F)ccc3c2)CC1	
281	0.8	56	0.01	16	4.7			C[C@@H]1CN(c2cccc3cc(F)ccc23)CCN1CCC1OCCc2cc(C(N)=O)ccc21 (some centres undefined)	
103	3	7	0.01	80	71	115		C[C@@H]1CN(c2cccc3cc(F)ccc23)CCN1CC[C@@H]1OCCc2cc(C(N)=O)ccc21	
> 1000	2.1	14	4.05	91	1170	307		C[C@H]1CN(c2ccc3cc(F)ccc3c2)CCN1CC[C@@H]1OCCc2cc(C(N)=O)ccc21	
88	1.3	1.8	0.18	338	346			C[C@H]1CN(c2cccc3cc(C#N)ccc23)CCN1CC[C@H]1OCc2cc(C(N)=O)ccc21	
91	7.4	88	11.1	74	78	105		C[C@@H]1CN(c2cccc3cc(F)ccc23)CCN1CC[C@H]1OCCc2cc(C(N)=O)ccc21	
114	1.3	14	0.05	64	26	13		C[C@H]1CN(c2cccc3cc(F)ccc23)CCN1CC[C@@H]1OCc2cc(C(N)=O)ccc21	
> 1000	8.8	67	1.9	43	107	13		C[C@H]1CN(c2cccc3cc(F)ccc23)CCN1CC[C@H]1OCc2cc(C(N)=O)ccc21	
21	2.2	0.9		353	287	26	124	C[C@H]1CN(c2cccc3cc(C#N)ccc23)CCN1CC[C@@H]1OCCc2cc(C(N)=O)ccc21	Active
15	5.7	1		178	88	16	101	N#Cc1ccc2c(N3CCN(CC[C@@H]4OCCc5cc(C(N)=O)ccc54)CC3)cccc2c1	

Compound	Ki [1] [nM]	Ki [2] [nM]	Ki [3] [nM]	Kb [4] [nM]	Ki [5] [nM]	Ki [6] [nM]	Ki [7] [nM]	Activity [9] [%]	Activity [8]
NC(=O)c1ccc2c(c1)CCOC2CCN1CC=C(c2c[nH]c3cc(F)ccc23)CC1 (centres undefined)	203	0.1	8	4.3	0.7	42			
